The whole screen tested about 320,000 compounds, of which about 380 (0.12%) were called active. The full list was thinned out, with actives kept by preference. A number with no mark means an inactive call.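 Rule for the calls: active = percent inhibition above the cutoff of mean plus 3 SD of all tested compounds, set per screening campaign (cut at about 20% in these data); inactive = the rest.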

Sequence of Photoreceptor-specific nuclear receptor (Homo sapiens) (Q9Y5X4 whole entry, looked up): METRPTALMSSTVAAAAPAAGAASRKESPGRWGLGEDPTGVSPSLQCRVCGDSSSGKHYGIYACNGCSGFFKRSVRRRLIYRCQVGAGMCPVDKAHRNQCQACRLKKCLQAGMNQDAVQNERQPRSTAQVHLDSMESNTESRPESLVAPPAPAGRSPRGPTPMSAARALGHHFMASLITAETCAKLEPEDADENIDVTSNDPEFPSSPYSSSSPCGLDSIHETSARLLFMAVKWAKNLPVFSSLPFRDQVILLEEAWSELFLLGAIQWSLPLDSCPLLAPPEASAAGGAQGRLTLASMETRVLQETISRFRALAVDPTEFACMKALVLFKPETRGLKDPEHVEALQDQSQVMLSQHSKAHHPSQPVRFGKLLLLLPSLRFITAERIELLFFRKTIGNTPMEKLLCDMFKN

The target in the assay is Photoreceptor-specific nuclear receptor (Homo sapiens) (UniProt Q9Y5X4). In words: disruption of NR2E3 corepressor interaction – biochemical, TR-FRET, GST-NR2E3, biotin-RetCOR, NR2E3 agonist project, primary screen (AID 2300).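 Note: 0% = DMSO wells and 100% = biotin wells as full block of FRET.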 The conditions noted are these: 1536-well, at 4.78 µM, stronger effect = higher value. The essentials:
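system = GST-tagged NR2E3 plus biotinylated RetCOR corepressor | input = 1.35 nM GST-NR2E3 | also added = 7 nM biotin-RetCOR | schedule = 5 h incubation at 4 °C | measured by = TR-FRET with europium anti-GST and streptavidin-D2, 340 nm excitation | read-out = percent loss of FRET ratio relative to control wells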
In general terms: TR-FRET usually uses a lanthanide donor and a delayed reading to cut background.
With `CCOc1cc(C(=O)Nc2ccc(S(=O)(=O)Nc3cnc4ccccc4n3)cc2)cc(OCC)c1OCC`, the inhibition of corepressor binding is 0.9%.
Consider `O=C1C(=O)N(CCCN2CCOCC2)C(c2ccc([N+](=O)[O-])cc2)/C1=C(\O)c1ccc2c(c1)OCCO2` (centres undefined), for which the inhibition of corepressor binding was 2.15%.
Regarding `O=C(COC(=O)c1ccccc1SCC(=O)NC1CCCCC1)NC1CCCCC1`, the inhibition of corepressor binding is -5.62%.
For `CN(C)CCOc1cccc(Br)c1`, the inhibition of corepressor binding was -0.9%.
As to `N#C/C(C(=S)Nc1ccccc1)=C1/NN=C(N2CCOCC2)N1c1ccccc1`, the inhibition of corepressor binding was -1.05%.
With `CCOc1ccc(CCNC(=O)C2=C(C)C(=O)OC23CCC(C)CC3)cc1OCC` (centres undefined), the inhibition of corepressor binding is -3.37%.
Consider `C/C(=C\c1ccco1)CN1CCC(N2CCC(C(=O)N3CCOCC3)CC2)CC1`, for which the inhibition of corepressor binding was -0.38%.
With `COc1cc2[nH]c(=S)n(Cc3ccc(C)o3)c(=O)c2cc1OC` the figure was 23.2% (active); with `COc1cccc(N(CC(=O)NCCSc2ccccn2)S(C)(=O)=O)c1`, -2.09%; with `O=C(CCN1C(=O)c2ccncc2C1=O)Nc1cc(F)ccc1F`, -0.36%.
`COc1ccc(/C=C/C(=O)NC(=S)N2CCCC(C(N)=O)C2)cc1` (centres undefined): the inhibition of corepressor binding is 3.08%.
Consider `O=C1NC(c2ccccc2)=NC1(Nc1ccccn1)C(F)(F)F` (centres undefined), for which the inhibition of corepressor binding is 0.74%.
`COc1ccc(C2CC(=O)Nc3sc(=N)c4c(N)c(C#N)c(N)nc4c32)cc1OC` (centres undefined): the inhibition of corepressor binding is -3.58%.
Take `Cc1c(Cl)cccc1NC(=O)[C@@]1(CC(=O)O)CC(/C=C/c2ccccc2)=NO1`: the inhibition of corepressor binding was -2.16%.
Consider `O=C(N[C@@H](Cc1ccccc1)C(=O)OCc1ccccc1)c1nc[nH]c1C(=O)NC1CCNCC1`, for which the inhibition of corepressor binding is 1.4%.
Take `CCCOC1CCCN(Cc2cn(C)nc2-c2ccccc2F)C1` (centres undefined): the inhibition of corepressor binding is -1.73%.
Under `COc1ccccc1C(=O)Nc1ccnn1C1CCN(Cc2cnn(C)c2)CC1` stands -1.2%; under `COc1cc(C(=O)NCC(c2ccco2)N2CCCC2)ccc1OCc1ccccc1` (centres undefined), 2.49%; under `O=C(CCNS(=O)(=O)c1cccs1)N1CCN(c2ccc(F)cc2)CC1`, 0.06%.
Take `N#Cc1ccccc1Sc1ccccc1C(=O)OCC(=O)NC1CCCCC1`: the inhibition of corepressor binding is 26.6% (active).
`COc1ccc(C)cc1S(=O)(=O)NCCc1ccccc1`: the inhibition of corepressor binding was 2.48%.
Under `O=C(Cn1cncn1)N/N=C/c1c2ccccc2cc2ccccc12` stands -7.82%.
Turning to `C=CCn1c(SCc2ccc(Cl)c(Cl)c2)nnc1C(CO)NC(=O)c1ccc(OC)cc1` (centres undefined), the inhibition of corepressor binding is -1.93%.
Turning to `CC(C)(C)NC(=O)/C(=C/c1cccnc1)NC(=O)c1ccco1`, the inhibition of corepressor binding was -5.01%.
For `CCCOn1c(-n2nc(C)cc2C)nc2ccccc2c1=O`, the inhibition of corepressor binding was -0.33%.
Under `O=C(NCCCN1CCOCC1)C1CCCN(S(=O)(=O)N2CCCCC2)C1` (centres undefined) stands 0.58%; under `CC1(C)Cc2ccccc2-c2nc(CN3CCOCC3)[nH]c(=O)c21`, 0.32%.
As to `O=C(Nc1ccccn1)C1CCN(S(=O)(=O)c2ccc3c(c2)OCCO3)CC1`, the inhibition of corepressor binding is 2.07%.
Consider `COc1cc(C2C3C(=O)N(c4ccccc4)C(=O)C3ON2c2ccccc2)ccc1O` (centres undefined), for which the inhibition of corepressor binding is 1.53%.
Under `O=[N+]([O-])/C(N=Nc1ccccc1)=N\Nc1ccccc1` stands -0.3%; under `CCCc1cc(=O)[nH]c(SCC(=O)Nc2sc3c(c2C#N)CCCC3)n1`, 1.75%.
Consider `COc1ccc(N2CCN(C(=O)C3CCN(S(=O)(=O)c4ccc(C)cc4)CC3)CC2)cc1`, for which the inhibition of corepressor binding is 6.37%.
Consider `CCOc1ccc(C(=O)Nc2cc(Cl)ccc2-n2cncn2)cc1OC`, for which the inhibition of corepressor binding was 1.32%.
In the case of `CC1CCN(S(=O)(=O)c2ccc3c(c2)n(C)c(=O)n3C)CC1`, the inhibition of corepressor binding was 0.8%.
Regarding `O=C(/C=N/O)Nc1ccccc1`, the inhibition of corepressor binding is -4.21%.
With `CC1C(=O)Nc2ccccc2N1C(=O)c1c(F)cccc1F` (centres undefined), the inhibition of corepressor binding was 0.31%.
On to `OC(c1ccccc1)c1nccn1Cc1ccccc1` (centres undefined), for which the inhibition of corepressor binding is -1.45%.
Under `Cc1ccc(CC(=O)Nc2ccc(S(=O)(=O)N3CCOCC3)cc2)cc1C` stands 1.54%.
In the case of `CCc1cc2c(SCC(=O)Nc3ncc(Cl)c(C)c3Cl)ncnc2s1`, the inhibition of corepressor binding is 2.24%.
Consider `Cc1ccc(C(=O)Nc2ccc(C)c(S(=O)(=O)N(C)C)c2)s1`, for which the inhibition of corepressor binding is -3.92%.
As for `COCCNC(=O)CN1C(=O)CSc2ncccc21`, the inhibition of corepressor binding is 4.79%.
As to `CC(C)CCNc1nc(N2CCCC2)c2c(c1C#N)CCN(C)C2`, the inhibition of corepressor binding is -2.99%.
For the compound `CCCCSc1nc2c(c(=O)n1CC)SC(C)C2` (centres undefined), the inhibition of corepressor binding was 4.84%.
`CCc1ccc(NC(=O)CN2CCC(C(=O)c3ccc(OC)cc3)CC2)cc1`: the inhibition of corepressor binding is 4.08%.
With `CCOC(=O)c1ccc(NC(=S)N2CCCC2)cc1`, the inhibition of corepressor binding was 0.82%.
Turning to `O=C(OCC1O[C@@H](OC(=O)c2cc(O)c(O)c(O)c2)[C@@H](OC(=O)c2cc(O)c(O)c(O)c2)[C@@H](OC(=O)c2cc(O)c(O)c(O)c2)[C@@H]1OC(=O)c1cc(O)c(O)c(O)c1)c1cc(O)c(O)c(O)c1` (some centres undefined), the inhibition of corepressor binding was 11.9%.
Regarding `COc1ccc(NC(=O)CSc2nnc(Cc3ccccc3)c(=O)n2N)cc1`, the inhibition of corepressor binding is -3.17%.
In the case of `COC(C)(C)[C@]12CC(O)(C(C)C)ON1[C@H]1CCCCC1N2O` (some centres undefined), the inhibition of corepressor binding was -1%.
As to `C=CCOc1cccc(C2C(C(=O)c3ccc(C)o3)=C(O)C(=O)N2c2nnc(C)s2)c1` (centres undefined), the inhibition of corepressor binding is 14.1%.
Take `O=C(COC(=O)c1ccc(NS(=O)(=O)c2cccs2)cc1O)Nc1ccc(F)cc1`: the inhibition of corepressor binding is 0.61%.
In the case of `CC1(C)CN(c2ccc(-c3ccnc4ncnn34)cc2)C1=O`, the inhibition of corepressor binding was -0.76%.
As for `Cc1c(Cl)c([N+](=O)[O-])nn1CC(=O)NCCCN1CCOCC1`, the inhibition of corepressor binding was 4.17%.
In the case of `CC[C@@H](C)[C@@H](C(=O)N1CCN(C(=O)OC(C)(C)C)CC1)n1cc(CCC(=O)O)nn1`, the inhibition of corepressor binding is 2.89%.
On to `O=C1C(=O)N(CCN2CCOCC2)C(c2cccc(Cl)c2)/C1=C(/O)c1ccc2c(c1)OCO2` (centres undefined), for which the inhibition of corepressor binding is 31.6% (active).
For `CCN(CC)S(=O)(=O)c1ccc(N(C)Cc2cccc(OC)c2OC)nc1`, the inhibition of corepressor binding is -0.21%.
With `COc1ccc(CNC(=O)CN(Cc2ccc(Cl)cc2)S(C)(=O)=O)cc1` the figure was -2.12%; with `CCCCC(=O)Nc1c2c(nn1-c1ccc([N+](=O)[O-])cc1)CS(=O)(=O)C2`, 2.14%; with `Cc1cc(NC(=O)Nc2ccccc2[N+](=O)[O-])no1`, 0.41%.
As to `CCOc1ccccc1N(CC(=O)NC1CCCCC1)C(=O)CCCC(=O)Nc1ccccn1`, the inhibition of corepressor binding was 2.15%.

Source of the values: PubChem BioAssay AID2300 (The Scripps Research Institute Molecular Screening Center, 2010).
